# Screening data: PubChem BioAssay, several laboratories
# M18AAP inhibitor: blocks P. falciparum M18 aspartyl aminopeptidase; recombinant PfM18AAP, H-Glu-NHMec fluorogenic cleavage; inhibition, % at 7.35 µM; hit rate 1.2% among 290,000; AID 1822;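 active means inhibition above the campaign mean inhibition over all tested compounds plus 3 SD, cut at about 28% in these data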;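 further: 0% = plate median of test compound wells and 100% = 2 mM ZnCl2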
# CHOP UPR activ: apoptotic UPR (CHOP) activation. activation, % at 10 µM. hit rate 0.34% among 330,000. CHO-CHOP luciferase reporter, luminescence; percent of tunicamycin response over DMSO baseline. AID 449763;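 active means at 10 µM dose, activation of 40% or more, normalized to positive control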;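 further: 100% = tunicamycin at 10 µg/mL and 0% = DMSO alone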
#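 assay system = CHO CHOP reporter cells | amount = 500 CHO-CHOP cells per well | buffer or medium = F12 with 10% FBS | incubation = 16-18 h cell attachment, then 6 h compound exposure, 37 °C | detection = luminescence read with Steady-Glo | read-out = percent activation relative to tunicamycin control | controls = tunicamycin high control, DMSO low control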
# HCV NS3 hel inh: inhibitors of Hepatitis C virus NS3 helicase; NS3 helicase DNA unwinding, Cy5 molecular beacon fluorescence; inhibition, % at 10.9 µM; hit rate 0.56% among 290,000;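 active means inhibition above the mean of all tested compounds plus 3 SD, set per campaign, cut at about 35% in these data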;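 further: 0% = DMSO wells and 100% = thioflavine S control wells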
#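 System: HCV NS3 helicase fragment; control set: DMSO and thioflavine S; technique: Cy5 fluorescence at 0 and 60 min, beacon hairpin quenching; reagent: beacon DNA duplex substrate plus ATP; replicates: singlicate; schedule: 1 h reaction at 25 °C, ATP-initiated; medium: MOPS buffer pH 6.5 with MgCl2, DTT, Tween20, BSA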
# XBP1 UPR activ: adaptive UPR (XBP1) activation; CHO-XBP1 luciferase reporter, IRE1-XBP1 UPR activation, luminescence; percent of tunicamycin response, DMSO as zero; activation, % at 20 µM; hit rate 0.33% among 330,000; AID 463104;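 active means versus positive control, 20 µM dose yields 30% or more activation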;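 further: 100% = tunicamycin at 10 µg/mL and 0% = DMSO only wells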
#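 incubation = overnight seeding at 37 °C, 6 h compound treatment at 37 °C | assay system = CHO-XBP1 cells stably carrying IRE1-XBP1-driven luciferase reporter | input = 1000 cells per well | detection = luciferase luminescence | dosing = single point, 20 µM final compound, 1% DMSO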
# CHOP inh: blocks CHOP induction under ER stress; CHO-K1 CHOP-promoter luciferase, tunicamycin-induced, 15-18 h; inhibition, % at 10 µM; hit rate 3.8% among 220,000; AID 2732;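 active means compounds that reduced the stress-induced luciferase reporter signal by more than about 70% of percent inhibition, limit read from the data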;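 further: 0% = tunicamycin plus vehicle and 100% = wells without tunicamycin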
# p97 ATPase inh: inhibitors of human p97 ATPase; hit rate 0.42% among 220,000; P55072; AID 1481; recombinant p97 ATPase, Kinase-Glo ATP luminescence, 3 h; inhibition, % at 8 µM; in the data active means inhibition above about 15%;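 further: 0% = DMSO vehicle and 100% = wells lacking enzyme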
# Target sequence (P55072 whole entry, looked up): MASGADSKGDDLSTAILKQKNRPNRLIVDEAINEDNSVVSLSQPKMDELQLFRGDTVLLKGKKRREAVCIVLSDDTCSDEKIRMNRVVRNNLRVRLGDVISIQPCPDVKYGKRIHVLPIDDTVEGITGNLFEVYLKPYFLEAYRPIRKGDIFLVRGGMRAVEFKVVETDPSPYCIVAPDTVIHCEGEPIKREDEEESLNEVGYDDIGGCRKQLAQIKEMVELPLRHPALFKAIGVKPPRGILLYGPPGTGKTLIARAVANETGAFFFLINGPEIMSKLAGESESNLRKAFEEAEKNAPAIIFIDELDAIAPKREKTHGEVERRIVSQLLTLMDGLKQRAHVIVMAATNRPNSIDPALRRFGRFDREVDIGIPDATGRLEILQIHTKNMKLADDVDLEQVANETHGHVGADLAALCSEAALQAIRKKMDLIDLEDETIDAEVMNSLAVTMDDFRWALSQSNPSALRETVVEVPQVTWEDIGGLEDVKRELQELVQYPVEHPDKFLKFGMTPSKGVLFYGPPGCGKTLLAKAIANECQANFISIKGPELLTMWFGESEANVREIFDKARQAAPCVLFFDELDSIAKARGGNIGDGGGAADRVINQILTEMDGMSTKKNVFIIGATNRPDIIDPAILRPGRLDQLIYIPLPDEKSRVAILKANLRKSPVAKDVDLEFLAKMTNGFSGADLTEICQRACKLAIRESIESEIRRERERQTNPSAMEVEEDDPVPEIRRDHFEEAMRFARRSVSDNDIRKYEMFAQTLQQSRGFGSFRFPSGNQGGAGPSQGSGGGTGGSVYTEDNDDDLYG
# Active calls of the source: *; / = not tested or not shown. This is a sample that favours compounds with a hit; in the whole collection about 4.5% have one here.
SMILES,M18AAP inhibitor,CHOP UPR activ,HCV NS3 hel inh,XBP1 UPR activ,CHOP inh,p97 ATPase inh
CO/N=C/c1ccc(N2CCN(C(=O)c3ccc(C)cc3)CC2)c([N+](=O)[O-])c1,0,0,-15,1,73*,-1
O=C(Nc1nc2cc3c(cc2s1)OCCO3)C1=COCCO1,-3,-10,7,-6,94*,-36
Cc1cc2oc(=O)cc(CN3CCC(C)CC3)c2cc1Cl,-3,9,-2,4,85*,0
COc1cccc(Nc2nnc(SCn3nnc4ccccc4c3=O)s2)c1,1,0,2,0,23,-5
CCOc1ccc(Nc2ncnc3c2cnn3-c2ccccc2)cc1,4,7,-2,3,101*,4
CC1(C(=O)O)CCC(C(=O)Nc2ccc(F)cc2)C1(C)C (configuration not stated),0,-2,-1,-2,/,/
COc1ccccc1-c1nnc2sc(COc3ccccc3)nn12,4,-1,-9,0,35,-1
Cc1cc(NC(=O)c2ccccc2)nc2c1c(=O)oc1ccccc12,9,1,-16,-5,9,5
Cc1ccc(Sc2ccc(NC(=O)CCl)cc2)c(C)c1,0,20,-14,2,84*,4
COc1ccccc1C(=O)Nc1ccnn1C1CCN(Cc2cnn(C)c2C)CC1,-16,0,2,-1,/,/
COc1ccc(N2CCN(C(=O)c3ccc4c(c3)[nH]c(=S)n3c5ccccc5nc43)CC2)cc1,12,1,9,-2,73*,8
CN(C(=O)c1ccccc1)c1nc2ccccc2s1,-7,-2,3,-10,72*,-2
CC(=O)Nc1ccc(Nc2cc(C)nc3c(-c4ccc(Cl)cc4)c(C)nn23)cc1,0,2,-8,3,84*,2
CC1(C(=O)O)Sc2[nH]c(=O)sc2C2c3ccccc3OC(=O)C21 (configuration not stated),30*,1,2,-5,19,6
N#Cc1c(NC(=O)CSc2ncn[nH]2)sc2c1CCCC2,28,-6,2,-2,78*,1
CCCCn1c(C)cc(C)c(S(=O)(=O)c2ccccc2C)c1=O,-17,0,-2,-2,94*,-8
COC(=O)c1c(C)[nH]c(C(=O)/C=C/c2ccccc2)c1C,4,4,-9,-2,76*,-1
CCOC(=O)c1[nH]c(CSc2nnc(-c3ccc(OC)cc3)o2)c(C(=O)OCC)c1C,-6,11,-1,-2,70*,0
Nc1cc(-c2ccc(Br)cc2)nn1S(=O)(=O)c1ccccc1,6,1,3,11,72*,0
O=C(NCc1ccc2[nH]c3c(c2c1)CCCC3)c1ccc(S(=O)(=O)N2CCCC2)cc1,4,-1,-2,-1,77*,2
O=C1CCCC2=C1Sc1ccc(Cl)cc1N2,30*,-1,11,-1,21,7
COc1ccc(CN2CCNC(=O)C2CC(=O)NCCC2=CCCCC2)c(F)c1 (configuration not stated),15,0,-26,0,/,/
c1ccc(CCNc2ccc3nncn3n2)cc1,4,0,3,-1,12,-5
COC(=O)N=Nc1c(O)[nH]c2ccc(Br)cc12,5,0,-13,1,7,0
CCCc1nc(SC2CCCC2)c2c(=O)n(C)c(=O)n(C)c2n1,/,5,/,4,75*,/
SMILES,M18AAP inhibitor,CHOP UPR activ,HCV NS3 hel inh,XBP1 UPR activ,CHOP inh,p97 ATPase inh
COc1ccc(/C=N/n2cnc3c([nH]c4ccc(F)cc43)c2=O)cc1CSc1ccccn1,0,13,-13,17,80*,6
COc1ccc(C(=O)OCC2CC(c3ccccc3)N(C)O2)cc1 (configuration not stated),0,-1,-10,-1,80*,-1
Clc1ccc(CSc2nnc(-c3ccccn3)n2Cc2ccco2)c(Cl)c1,-28,0,10,-1,82*,-2
CCN1C(=O)C(CC(=O)Nc2ccc(Br)cc2)N(CCCc2ccccc2)C1=S (configuration not stated),-10,0,-9,4,89*,9
Cc1nc(N2CCOCC2)nc(OC(C)C)c1[N+](=O)[O-],-9,-1,-4,1,84*,0
CC(=O)Nc1sc(N/N=C\c2ccccc2F)nc1-c1cccs1,4,5,-5,3,8,8
CC1CCN(S(=O)(=O)c2ccc(S(=O)(=O)N3CCCC3)cc2)CC1,-5,2,5,-3,/,/
CCCCN(CCCC)C(=O)c1sc2nc(N3CCOCC3)c3c(c2c1N)CCCC3,32*,-1,4,-7,39,-3
Cc1ccc(SCc2cc(=O)[nH]c(N3CCN(Cc4ccccc4)CC3)n2)cc1,0,0,-7,-3,90*,5
CCc1nnc(NC(=O)Cn2c(=O)oc3ccccc32)s1,13,-3,6,-2,-7,7
O=C(N/N=C/c1c(O)ccc2ccccc12)c1[nH]ncc1Br,7,2,7,4,78*,7
CCOc1ccccc1Nc1ccnc2cc(Cl)ccc12,1,-1,0,-2,39,3
Cc1ccc(C(=O)C2=C(O)C(=O)N(Cc3ccccc3)C2c2cccnc2)o1 (configuration not stated),-2,1,-1,0,10,3
Brc1ccc(CSc2nccn2-c2ccccc2)cc1,-4,-1,-5,4,76*,-2
CCOc1ccc(Br)cc1C(=O)N/N=C/c1ccc([N+](=O)[O-])cc1,1,3,7,9,27,1
COc1ccc(Nc2ccnc3ccccc23)cc1,-3,0,-5,-1,36,6
COc1cccc(C(=O)OCC(=O)c2c(N)n(C)c(=O)n(C)c2=O)c1,/,-1,/,1,/,/
CCCCn1c2nc3ccccc3nc2c2c(=O)n(CCC(C)C)cnc21,-1,5,9,3,45,3
Cc1cc(C)n(CCC(=O)N/N=C/c2c(O)ccc3ccccc23)n1,4,-1,-10,-1,88*,4
CCCOc1ccc(NC(=O)CC2C(=O)N(CC)C(=S)N2CCCN2CCN(Cc3ccccc3)CC2)cc1 (configuration not stated),-9,2,-86,4,92*,0
COc1ccc(Nc2ncnc3ccccc23)c(OC)c1,4,1,-4,-1,11,1
CCCCNC(=S)NNC(=O)c1c(C)nc2ccccn12,38*,0,15,-2,-22,6
Oc1ccc(C[C@@H]2CNC(=S)N2CCc2cc(C(F)(F)F)cc(C(F)(F)F)c2)cc1,/,0,/,-1,80*,/
O=C(NCc1ccccn1)c1ccc(OC2CCN(Cc3cccs3)CC2)cc1,-1,-3,8,-4,/,/
